Out of some 310,000 compounds screened, about 1,500 (0.48%) were called active. The sample holds actives, similar compounds and a random draw of the others, so the mix is not that of the screen.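 How the source made its calls: active means B-score above 5 SD of library B-scores, and initial fluorescence ratio not above library mean plus 5 SD; inactive means the rest.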

Sequence of Short transient receptor potential channel 4 (Mus musculus) (Q9QUQ5 whole entry, looked up): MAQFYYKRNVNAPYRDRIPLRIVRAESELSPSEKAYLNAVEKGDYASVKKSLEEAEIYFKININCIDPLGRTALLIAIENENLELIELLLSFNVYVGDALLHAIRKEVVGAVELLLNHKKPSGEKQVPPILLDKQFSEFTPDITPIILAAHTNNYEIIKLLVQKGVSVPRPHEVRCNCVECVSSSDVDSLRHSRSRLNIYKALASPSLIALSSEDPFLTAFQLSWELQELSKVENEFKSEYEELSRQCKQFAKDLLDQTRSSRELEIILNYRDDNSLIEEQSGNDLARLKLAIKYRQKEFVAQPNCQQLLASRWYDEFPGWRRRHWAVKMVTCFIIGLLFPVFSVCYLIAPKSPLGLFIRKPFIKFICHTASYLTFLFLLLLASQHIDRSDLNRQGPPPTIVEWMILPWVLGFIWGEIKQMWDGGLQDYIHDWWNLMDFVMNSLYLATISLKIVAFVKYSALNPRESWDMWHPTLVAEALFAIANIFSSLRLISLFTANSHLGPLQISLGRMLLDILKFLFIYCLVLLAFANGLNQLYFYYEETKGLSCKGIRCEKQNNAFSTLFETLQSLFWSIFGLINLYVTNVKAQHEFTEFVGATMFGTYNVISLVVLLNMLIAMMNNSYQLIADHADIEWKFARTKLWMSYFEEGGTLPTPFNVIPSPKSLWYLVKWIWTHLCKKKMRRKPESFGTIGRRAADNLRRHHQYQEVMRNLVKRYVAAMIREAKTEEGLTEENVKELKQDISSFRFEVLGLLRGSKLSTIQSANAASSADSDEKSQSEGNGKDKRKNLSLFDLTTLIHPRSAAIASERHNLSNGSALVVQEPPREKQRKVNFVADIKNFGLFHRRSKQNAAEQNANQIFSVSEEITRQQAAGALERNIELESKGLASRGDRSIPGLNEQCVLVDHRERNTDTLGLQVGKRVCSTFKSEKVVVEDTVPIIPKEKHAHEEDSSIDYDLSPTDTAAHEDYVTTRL

The test has as its target Short transient receptor potential channel 4 (Mus musculus) (UniProt Q9QUQ5). The test is described as follows: activators of mouse TRPC4 channel, primary screen, Fluo4 calcium, HEK293 TRPC4beta/mu-opioid cells (AID 2237).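 On B-score: positive B-score marks a calcium rise read as TRPC4 activation.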 The conditions noted are these: Fluo4 calcium fluorescence, at 10 µM; stronger effect = higher value. A digest of the protocol:
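System – HEK293 cells stably co-expressing mouse TRPC4beta and mu-opioid receptor · Signal – Fluo4 calcium-sensitive dye fluorescence, kinetic, 1 Hz baseline · Benchmarks – buffer (low) and maximal DAMGO (high) · Read-out – B score of integrated fluorescence ratio per well · Incubation – dye loading 45 min room temperature, 110 s kinetic read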
As for `CCOc1ccc(CN2CCNC(=O)C2CC(=O)NCCCC2CCCC2)cc1` (stereo not given), the B-score entry is “inactive”.

Consider `O=c1[nH]c2ccccc2s1`, for which the B-score entry is “inactive”.

With `Cc1ccc(CC2CC(=O)N(c3cc(C)ccc3C)C2=O)cc1` (stereo not given), the B-score result was “inactive”.

Regarding `CC(C)C(=O)Nc1cccc(NC(=S)NC(=O)C(c2ccccc2)c2ccccc2)c1`, the B-score result was “inactive”.

As for `COC(=O)[C@H]1Cc2cnoc2C[C@]1(C)C(=O)O`, the B-score entry is “inactive”.

For `CCN(CC)c1ccc2cc(C(N)=O)/c(=N\NC(=O)c3ccncc3)oc2c1`, the B-score was 79 (active).

For the molecule `C[C@]1(C(=O)NCCc2c[nH]c3ccccc23)C=C[C@@H](Cc2ccccc2)N1C(=O)c1ccccc1`, the B-score entry was “inactive”.

As for `CC(c1cccnc1)N(CCN(C)C)C(=O)Nc1ccc(Cl)c(Cl)c1` (stereo not given), the B-score is 62 (active).

In the case of `COc1ccc(-n2nc(C(=O)NCC(=O)N3CCC(C(N)=O)CC3)c3ccccc3c2=O)cc1OC`, the B-score entry was “inactive”.

As to `COc1cccc(CNC(=O)CCC2CCCN(Cc3ccc(OC(F)F)cc3)C2)c1` (stereo not given), the B-score entry is “inactive”.

Take `Cc1ccc(OCC(=O)NCCCNC(=O)c2ccco2)cc1C`: the B-score result was “inactive”.

As to `CCCC(=O)NC(C)C(c1cccs1)N1CCN(c2ccccc2)CC1` (stereo not given), the B-score was 87 (active).

On to `CC(NC(=O)C(C)(C)C)C(c1cccs1)N1CCN(Cc2ccccc2)CC1` (stereo not given), for which the B-score result was “inactive”.

As for `CCSc1nc(O)c(C(c2cccc(OC)c2)c2c(O)nc(SCC)[nH]c2=O)c(=O)[nH]1`, the B-score entry is “inactive”.

As to `COC(=O)c1sc(-c2ccc(C(C)(C)C)cc2)cc1NC(=O)/C=C/C(=O)O`, the B-score result was “inactive”.

Take `Cc1ccc(CNC(=O)c2c(-c3ccccc3)noc2C)cc1`: the B-score entry is “inactive”.

In the case of `CCc1ccc(C(CNc2nc(C(F)(F)F)nc3ccccc23)N(C)C)cc1` (stereo not given), the B-score is 51 (active).

For the molecule `COc1cc(OC)c(-n2c(C)cc(C=O)c2C)cc1Cl`, the B-score result is “inactive”.

On to `O=S1(=O)CC/C(=N\Nc2ccc(F)cc2)c2ccsc21`, for which the B-score result is “inactive”.

For `CCN(CC)c1ccc(NC(=O)CCc2nnc3ccc(N4CCCCC4)nn23)c(C)c1`, the B-score entry is “inactive”.

Turning to `COc1cc(C(=O)Nn2c(CC(C)C)nc3ccccc3c2=O)cc(OC)c1OC`, the B-score result is “inactive”.

With `CC(C[N+](C)(C)C)OC(N)=O` (stereo not given), the B-score entry was “inactive”.

With `O=C(NNC(=S)NCc1ccco1)C(c1ccccc1)c1ccccc1`, the B-score result was “inactive”.

On to `CCN(c1ccccc1)S(=O)(=O)c1ccc2[nH]c(=O)[nH]c2c1`, for which the B-score entry is “inactive”.

Consider `COc1ccccc1N(CC(=O)N1CCCCC1)S(=O)(=O)c1ccccc1`, for which the B-score is 56 (active).

As to `O=S(=O)(c1ccccc1)N1CCC(c2ccccc2)CC1`, the B-score entry is “inactive”.

For `CC(C)N(Cc1ccccc1)C(=O)COC(=O)c1cnccn1`, the B-score result was “inactive”.

For `COc1ccc(N(CC(=O)N2CCCCCC2)S(=O)(=O)c2ccccc2)cc1`, the B-score entry was “inactive”.

`COc1ccc2nc(/N=C(\N)NC(=O)Nc3ccccc3)nc(C)c2c1`: the B-score result was “inactive”.

`Cc1onc(-c2ccccc2)c1C(=O)NNC(=S)NC(=O)c1ccc(F)cc1`: the B-score was 185 (active).

On to `CC(=O)N1CC2(C)CN(C(C)=O)CC(C)(C1)C2=O`, for which the B-score result is “inactive”.

Take `O=C(NC1CCN(S(=O)(=O)c2ccc(F)cc2)CC1)c1ccccc1`: the B-score result was “inactive”.

As for `O=C(NCc1ccccc1)C1=C[C@H](C2CC2)C[C@H](OCc2ccc(CO)cc2)O1`, the B-score entry is “inactive”.

For `O=C(NCCN1C(=O)S/C(=C\c2cccnc2)C1=O)c1ccc(S(=O)(=O)N2CCCC2)cc1`, the B-score entry was “inactive”.

For `CCN1C(=O)C(C(=O)NC(C)c2ccccc2)C2CC1(C)Oc1ccccc12` (stereo not given), the B-score entry is “inactive”.

With `CN1C(CC(=O)Nc2ccc(Br)cc2)c2ccccc2CC1(C)C` (stereo not given), the B-score is 109 (active).

Turning to `COc1ccccc1NC(=O)CC(NCCN(C)C)C(=O)O` (stereo not given), the B-score entry was “inactive”.

Regarding `CCN(CC)CCN(C(=O)c1cc(Cl)sc1Cl)c1nc2cc3c(cc2s1)OCO3`, the B-score result is “inactive”.

Turning to `CN1CCN(C(=O)CCc2ncc(C(F)(F)F)cc2Cl)CC1`, the B-score result is “inactive”.

Regarding `CN(CCc1ccccn1)C(=O)c1ccc(OC2CCN(CCc3ccccc3)CC2)cc1`, the B-score entry was “inactive”.

With `Cc1cc(NS(=O)(=O)c2ccc(NC(=O)C(C)Oc3cccc(C)c3C)cc2)nc(C)n1` (stereo not given), the B-score result was “inactive”.

With `O=C(C1=C[C@H](C2CC2)C[C@H](OCc2ccc(CO)cc2)O1)N1CCN(Cc2ccccc2)CC1`, the B-score result is “inactive”.

Turning to `CN(C)C(CNC(=O)Cc1ccc([N+](=O)[O-])cc1)c1ccccc1` (stereo not given), the B-score was 179 (active).

Regarding `C=C(C)CSc1nnc(-c2ccc(C)cc2)n1N`, the B-score entry was “inactive”.

For the molecule `c1ccc(C2CCC(N3CCC(N4CCCCC4)CC3)CC2)cc1` (stereo not given), the B-score is 123 (active).

Take `CC1CCN(CC(=O)Nc2nccs2)CC1`: the B-score entry is “inactive”.

In the case of `COc1ccc(C)cc1NC(=O)Nc1ccccc1SC`, the B-score result was “inactive”.

Take `CC1(C)CC(N2CCN(C(c3ccccc3)c3ccccc3)CC2)=CC(=[N+]2CCCCC2)C1`: the B-score result was “inactive”.

As to `CC1CCCN(CCOCCOc2ccccc2-c2ccccc2)C1` (stereo not given), the B-score was 54 (active).

For the molecule `COc1ccc(N2C(=O)NC(NS(=O)(=O)c3ccc(Cl)cc3)(C(F)(F)F)C2=O)cc1` (stereo not given), the B-score entry was “inactive”.

On to `O=c1c2cc(Br)ccc2nc(-c2cccc(Cl)c2)n1O`, for which the B-score was 121 (active).

`CCOc1ccccc1C1CC(c2ccccc2)Nc2nc(N)nn21` (stereo not given): the B-score entry is “inactive”.

As to `Cc1ccc(C23CC4CC(CC(C(=O)NCC(=O)O)(C4)C2)C3)cc1`, the B-score result is “inactive”.

`C=CCNC(=O)C12CC3CC(C1)CC(C(=O)NCC=C)(C3)C2`: the B-score entry was “inactive”.

On to `c1ccc(-c2ccccc2OCCN2CCCCC2)cc1`, for which the B-score entry was “inactive”.

Consider `CN(C)CCCN(C(=O)c1ccc(S(=O)(=O)N2CCCCCC2)cc1)c1nc2ccc(Br)cc2s1`, for which the B-score entry was “inactive”.

For the molecule `OCCC1CN(Cc2ccccc2-c2ccco2)CCN1Cc1ccsc1` (stereo not given), the B-score was 44 (active).

Take `COC(=O)C1CCN(C(=O)NC2CC(=O)N(c3ccc4c(c3)OCCO4)C2)CC1` (stereo not given): the B-score result was “inactive”.

Regarding `COc1ccc(CNC(=O)c2ccc3oc(C(C)C)nc3c2)cc1`, the B-score entry was “inactive”.

For the molecule `CC1(C)C=C2[C@H]3CC[C@@H]4[C@@]5(C)CCC(=O)C(C)(C)[C@@H]5CC[C@@]4(C)[C@]3(C)CC[C@@]2(C(=O)O)CC1`, the B-score result is “inactive”.

For `CCOc1ccc(S(=O)(=O)NCCC(=O)NCC(C)(C)N2CCOCC2)cc1`, the B-score result is “inactive”.

As for `Cc1cc(-c2ccc(C)c(S(=O)(=O)NCCCN(Cc3ccccc3)C(C)C)c2)on1`, the B-score was 127 (active).

Regarding `CS(=O)(=O)N(CC(=O)Nc1ccc(Cl)c(Cl)c1)C1CCCCC1`, the B-score entry is “inactive”.

For the molecule `CC(C)N1CCC(NC(=O)Nc2ccccc2)CC1`, the B-score result is “inactive”.

With `CCOC(=O)c1cc(C)nc(S(C)(=O)=O)c1C#N`, the B-score entry is “inactive”.

(Values after PubChem BioAssay AID2237 (Johns Hopkins Ion Channel Center, 2010).)
